Reference: ChEMBL document CHEMBL5230168, “Design, synthesis, and biological evaluation of new arjunolic acid derivatives as anticancer agents” (RSC Med Chem, 2023)
Active and inactive are the calls of the source. No cut-off for these calls is given here.

Tests used:
PANC-1 [1] = assay: Induction of apoptosis in human PANC-1 cells assessed as late apoptotic cells at 0.94 uM incubated for 24 hrs by Annexin V-FITC/PI staining based flow cytometric analysis (reference value: 1.1%); format: functional
Outline: (§1)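 PANC-1 seeded at 2 × 10^5 cells/well, grown 24 h, then treated 24 h. PI added just before flow cytometry. Quadrant percentages given as mean ± SD of three experiments. Untreated control.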

PANC-1 [2] = assay: Induction of apoptosis in human PANC-1 cells assessed as late apoptotic cells at 1.88 uM incubated for 24 hrs by Annexin V-FITC/PI staining based flow cytometric analysis (reference value: 1.1%); format: functional; outline: as §1
PANC-1 [3] = assay: Induction of apoptosis in human PANC-1 cells assessed as necrotic cells at 0.94 uM incubated for 24 hrs by Annexin V-FITC/PI staining based flow cytometric analysis (reference value: 3.9%); format: functional; outline: as §1
PANC-1 [4] = assay: Induction of apoptosis in human PANC-1 cells assessed as viable cells at 0.94 uM incubated for 24 hrs by Annexin V-FITC/PI staining based flow cytometric analysis (reference value: 89.8%); format: functional; conditions: read-out: Activity; outline: as §1
NCI-H2170 = assay: Cytotoxicity against human NCI-H2170 cells assessed as inhibition of cell growth incubated for 72 hrs by MTT assay; format: functional, cell-based; conditions: NCI-H2170, 72 h
Outline: (§2)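 Cells seeded per well (HT-29 4500, PANC-1 4000, SK-MEL-28 3200, A375 1200, A549 2500, H2170 and BJ 10 000) and left 24 h. They were then exposed to increasing concentrations for 72 h and incubated 1 h with MTT 0.5 mg mL−1. Formazan was dissolved in DMSO and absorbance read at 550 nm. IC50 from three independent experiments. Final DMSO ≤0.5%.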

[5] = Toxicity in Balb/c mouse assessed as transient observation of sole sign at 0.01 to 10 mg/kg, ip measured upto 24 hrs by Irwin test; format: organism-based; conditions: in vivo, dose 0.01-10 mg/kg
Outline: (§3)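 Irwin primary observation in female Balb/c mice aged 7–8 weeks, 3 per group. Single i.p. doses of 0.01, 0.1, 1, 5, 10, 50 and 100 mg kg−1 in 0.2% HPMC in saline; vehicle controls observed in parallel, non-blind. Standardized grid including rectal temperature and pupil diameter scored at 15, 30, 60, 120 and 180 min and 24 h, with continuous watch over 0–15 min.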

PANC-1 [6] = assay: Synergistic cytotoxicity against human PANC-1 cells assessed as combination index at 0.94 uM incubated for 72 hrs in the presence of 47 uM gemcitabine by MTT assay; format: functional
PANC-1 [7] = assay: Induction of apoptosis in human PANC-1 cells assessed as early apoptotic cells at 1.88 uM incubated for 24 hrs by Annexin V-FITC/PI staining based flow cytometric analysis (reference value: 5.2%); format: functional; outline: as §1
PANC-1 [8] = assay: Induction of apoptosis in human PANC-1 cells assessed as early apoptotic cells at 2.82 uM incubated for 24 hrs by Annexin V-FITC/PI staining based flow cytometric analysis (reference value: 5.2%); format: functional; outline: as §1
PANC-1 [9] = assay: Induction of apoptosis in human PANC-1 cells assessed as necrotic cells at […] incubated for 24 hrs by Annexin V-FITC/PI staining based flow cytometric analysis (reference value: 3.9%); format: functional; outline: as §1
[10] = Toxicity in Balb/c mouse assessed as loss of traction indication of muscle weakness at 50 to 100 mg/kg, ip measured upto 24 hrs by Irwin test; format: organism-based; conditions: in vivo, dose 50-100 mg/kg; outline: as §3
PANC-1 [11] = assay: Synergistic cytotoxicity against human PANC-1 cells assessed as combination index at 1.88 uM incubated for 72 hrs in the presence of 94 uM gemcitabine by MTT assay; format: functional
[12] = Cytotoxicity against human BJ cells assessed as inhibition of cell growth incubated for 72 hrs by MTT assay; format: toxicity, cell-based; outline: as §2
PANC-1 [13] = assay: Induction of cell cycle arrest in human PANC-1 cells assessed as decrease in S phase cells at 1.88 uM incubated for 24 hrs by PI staining based flow cytometric analysis (Rvb= 19.8 %); format: functional; set-up: scale not given: the % may be the effect or the level left
HT-29 = assay: Cytotoxicity against human HT-29 cells assessed as inhibition of cell growth incubated for 72 hrs by MTT assay; format: functional, cell-based; conditions: HT-29, 72 h; outline: as §2
[14] = Toxicity in Balb/c mouse assessed as decrease of respiration at 50 to 100 mg/kg, ip measured upto 24 hrs by Irwin test; format: organism-based; conditions: in vivo, dose 50-100 mg/kg; outline: as §3
PANC-1 [15] = assay: Induction of apoptosis in human PANC-1 cells assessed as viable cells at […] incubated for 24 hrs by Annexin V-FITC/PI staining based flow cytometric analysis (reference value: 89.8%); format: functional; conditions: read-out: Activity; outline: as §1
PANC-1 [16] = assay: Synergistic cytotoxicity against human PANC-1 cells assessed as combination index at 0.12 uM incubated for 72 hrs in the presence of 6 uM gemcitabine by MTT assay; format: functional
[17] = Toxicity in Balb/c mouse assessed as decreased fear/startle at 50 to 100 mg/kg, ip measured upto 24 hrs by Irwin test; format: organism-based; conditions: in vivo, dose 50-100 mg/kg; outline: as §3
PANC-1 [18] = assay: Cytotoxicity against human PANC-1 cells assessed as inhibition of cell growth incubated for 72 hrs by MTT assay; format: functional, cell-based; conditions: PANC-1, 72 h; outline: as §2
PANC-1 [19] = assay: Induction of apoptosis in human PANC-1 cells assessed as chromatin condensation at 0.47 to 2.82 uM incubated for 24 hrs by Hoechst 33342 staining based fluorescence microscopic analysis; format: functional, cell-based; conditions: dose 0.47-2.82 µM
Outline: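 PANC-1 at 6500 cells/well, pre-incubated 24 h, then treated for 24 h. Washed with PBS and stained with Hoechst 33342 (1 μg mL−1 in PBS) 10 min at 37 °C in the dark. Nuclear morphology imaged by high-content fluorescence microscopy with a DAPI filter. Untreated cells as control.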

[20] = Toxicity in Balb/c mouse assessed as piloerection at 50 to 100 mg/kg, ip measured upto 24 hrs by Irwin test; format: organism-based; conditions: in vivo, dose 50-100 mg/kg; outline: as §3
PANC-1 [21] = assay: Induction of apoptosis in human PANC-1 cells assessed as early apoptotic cells at […] incubated for 24 hrs by Annexin V-FITC/PI staining based flow cytometric analysis (reference value: 5.2%); format: functional; outline: as §1
[22] = Toxicity in Balb/c mouse assessed as tremor at 50 to 100 mg/kg, ip measured upto 24 hrs by Irwin test; format: organism-based; conditions: in vivo, dose 50-100 mg/kg; outline: as §3
[23] = Toxicity in Balb/c mouse assessed as ptosis at 50 to 100 mg/kg, ip measured upto 24 hrs by Irwin test; format: organism-based; conditions: in vivo, dose 50-100 mg/kg; outline: as §3
SK-MEL-28 = assay: Cytotoxicity against human SK-MEL-28 cells assessed as inhibition of cell growth incubated for 72 hrs by MTT assay; format: functional, cell-based; conditions: SK-MEL-28, 72 h; outline: as §2
[24] = Toxicity in Balb/c mouse assessed as hypothermia at 50 to 100 mg/kg, ip measured upto 24 hrs by Irwin test; format: organism-based; conditions: in vivo, dose 50-100 mg/kg; outline: as §3
[25] = Toxicity in Balb/c mouse assessed as abnormal gait with rolling at 50 to 100 mg/kg, ip measured upto 24 hrs by Irwin test; format: organism-based; conditions: in vivo, dose 50-100 mg/kg; outline: as §3
PANC-1 [26] = assay: Inhibition of cell migration in human PANC-1 cells incubated upto 72 hrs by scratch wound healing assay; format: functional, cell-based; conditions: dose 0.47-2.82 µM
Outline: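 Confluent PANC-1 monolayers (4000 cells/well seeded, 24 h) were scratched with a P200 tip and washed with PBS. Medium with compound or 0.5% DMSO control was added. Wound area imaged by high-content microscopy at 0, 24, 48 and 72 h.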

Structure (SMILES): CCOC(=O)[C@]12CCC(C)(C)C[C@H]1C1=CC[C@@H]3[C@@]4(C)C(C=O)=C[C@@](C)(CO)[C@@H]4CC[C@@]3(C)[C@]1(C)CC2
- Activity (PANC-1 [1]): 1.2%
- Activity (PANC-1 [2]): 2.2%
- Activity (PANC-1 [3]): 2.6%
- viability at 0.94 µM (PANC-1 [4]): 90.4%
- IC50 (NCI-H2170): 1330 nM
- Activity [5]: Non-Toxic
- CI (PANC-1 [6]): 0.86
- Activity (PANC-1 [7]): 7.5%
- Activity (PANC-1 [8]): 9.9%
- Activity (PANC-1 [9]): 2.3%
- Activity [10]: Toxic
- CI (PANC-1 [11]): 0.79
- IC50 at 72 h [12]: 3060 nM
- Activity (PANC-1 [13]): 3.7%
- IC50 (HT-29): 510 nM
- Activity [14]: Toxic
- viability (PANC-1 [15]): 91.7%
- CI (PANC-1 [16]): 0.93
- Activity [17]: Toxic
- IC50 (PANC-1 [18]): 470 nM
- Activity (PANC-1 [19]): inactive
- Activity [20]: Toxic
- Activity (PANC-1 [21]): 4.9%
- Activity [22]: Toxic
- Activity [23]: Toxic
- IC50 (SK-MEL-28): 580 nM
- Activity [24]: Toxic
- Activity [25]: Toxic
- inhibition (PANC-1 [26]): Dose-Dependent Effect
